Assay results taken from ChEMBL document CHEMBL1158641, “Total synthesis of (+/-)-elegansidiol, (+/-)-farnesiferol B, and (+/-)-farnesiferol D” (2010).
Activity calls are given as the source filed them. The rule behind the calls is not given here.

Tests used:
A549 = assay: Cytotoxicity against human A549 cells after 48 hrs by SRB assay; type: functional
Method in brief: (§1)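 Compounds tested at […], triplicate wells, 48 h continuous exposure. SRB staining (0.4% in 1% acetic acid, 20 min RT), dye eluted with 10 mM trizma base, absorbance 540 nm (690 nm reference). GI50 from net-growth formula; experiments repeated three times.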

SK-N-SH = assay: Cytotoxicity against human SK-N-SH cells after 48 hrs by SRB assay; type: functional; method in brief: as §1

C=C1CC[C@H](O)C(C)(C)[C@@H]1CCC(C)=CCOc1ccc2ccc(=O)oc2c1 (mixture of isomers) was tested. Which GI50 (A549) did it give?
Its GI50 is “inactive”.

What about the LC50 (A549) of the same compound?
The LC50 was “inactive”.

What about the GI50 (SK-N-SH) of the same compound?
The GI50 was “inactive”.

And the LC50 (SK-N-SH)?
The LC50 was “inactive”.

With C=C1CC[C@@H](O)C(C)(C)[C@@H]1CCC(C)=CCOc1ccc2ccc(=O)oc2c1 (mixture of isomers) as the compound, how does the GI50 (A549; A549, 48 h) read?
The GI50 was 25 µM.

What about the LC50 (A549; A549, 48 h) of the same compound?
Its LC50 is 46 µM.

What about the GI50 (SK-N-SH) of the same compound?
The GI50 was “inactive”.

And the LC50 (SK-N-SH)?
Its LC50 is “inactive”.

What does the source list for COC(=O)Nc1nc2cc(C(=O)c3cccs3)ccc2[nH]1 [NOCODAZOLE]?
GI50 (A549; A549, 48 h): 0.5 µM; GI50 (SK-N-SH): 650 nM

Which results are given for C=C1CC[C@H](O)C(C)(C)[C@@H]1CC/C(C)=C/CO (racemic)?
GI50 (A549): inactive; LC50 (A549): inactive; GI50 (SK-N-SH): inactive; LC50 (SK-N-SH): inactive
